Results as given in ChEMBL document CHEMBL4229525, “Anti-angiogenic and anticancer effects of baicalein derivatives based on transgenic zebrafish model” (Bioorg Med Chem, 2018).
Active and inactive are the calls of the source. The calls are words filed in the database; no cut-off is given here.

Experiments:
A549 [1] = experiment: Induction of apoptosis in human A549 cells assessed as live cells at 2.5 uM after 48 hrs by Annexin-V-FITC/propidium iodide staining based flow cytometry (reference value: 75.2%); format: functional
Method in brief: (§1)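 A549 cells were plated at 2 × 10⁵ per well and held at 37 °C, 5% CO₂ for 24 h before compound was added. After treatment, cells were stained with annexin V-FITC plus propidium iodide for 30 min at 25 °C. Quadrants were read by flow cytometry: Q3 early apoptotic, Q2 late apoptotic.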

A549 [2] = experiment: Induction of apoptosis in human A549 cells assessed as early apoptotic cells at 2.5 uM after 48 hrs by Annexin-V-FITC/propidium iodide staining based flow cytometry (reference value: 15.2%); format: functional; method in brief: as §1
A549 [3] = experiment: Induction of apoptosis in human A549 cells assessed as late apoptotic cells at 2.5 uM after 48 hrs by Annexin-V-FITC/propidium iodide staining based flow cytometry (reference value: 4.05%); format: functional; method in brief: as §1
A549 [4] = experiment: Induction of apoptosis in human A549 cells assessed as necrotic cells at 2.5 uM after 48 hrs by Annexin-V-FITC/propidium iodide staining based flow cytometry (reference value: 5.45%); format: functional; method in brief: as §1
Danio rerio [5] = organism: Danio rerio; experiment: Antiangiogenic activity in 24 to 72 hrs post fertilized zebra fish embryo harboring fli1:EGFP after 48 hrs by fluorescence microscopic analysis; format: functional
Method in brief: (§2)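 Tg(fli1:EGFP) zebrafish: 20 dechorionated 24 hpf embryos per group in 1 mL embryo water with compound (1, 5, 10, 25, 50, 75, 100, 150, 200 μM), 28.5 °C for 48 h. Embryos anaesthetised in 0.016% tricaine; ISVs imaged by fluorescence microscopy at 72 hpf and scored for vessel defects and overall morphology. SU5416 positive control.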

Danio rerio [6] = organism: Danio rerio; experiment: Toxicity in 24 to 72 hrs post fertilized zebra fish embryo harboring fli1:EGFP; format: organism-based; details: zebrafish, in vivo
Method in brief: (§3)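 Dechorionated Tg(fli1:EGFP) embryos at 24 hpf, 20 per group, were kept in 1 mL embryo water with compound at 28.5 °C for a further 48 h. Compound was tested at 1, 5, 10, 25, 50, 75, 100, 150 and 200 μM. At 72 hpf, embryos anaesthetised with 0.016% tricaine had their ISVs imaged by fluorescence microscopy, with SU5416 as positive control. Definitions used: LOEC is anti-angiogenic effect in most larvae; LOTC is lowest toxic concentration; LC100 is total embryo lethality. TI = LOTC/LOEC; AI = LC100/LOEC.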

[7] = Toxicity index, ratio of MTC for 24 to 72 hrs post fertilized zebra fish embryo harboring fli1:EGFP to MEC for antiangiogenic activity in 24 to 72 hrs post fertilized zebra fish embryo harboring fli1:EGFP; format: organism-based, Danio rerio; details: fli1:EGFP transgenic, zebrafish, in vivo; method in brief: as §3
[8] = Antiangiogenic index, ratio of LC100 for 24 to 72 hrs post fertilized zebra fish embryo harboring fli1:EGFP to MEC for antiangiogenic activity in 24 to 72 hrs post fertilized zebra fish embryo harboring fli1:EGFP; format: toxicity, organism-based, Danio rerio; details: fli1:EGFP transgenic, zebrafish, in vivo; method in brief: as §3
Danio rerio [9] = organism: Danio rerio; experiment: Antiangiogenic activity in 48 hrs post fertilized zebra fish embryo harboring fli1:EGFP assessed as inhibition of intersegmental vessel formation by fluorescence microscopic analysis; format: functional, organism-based; method in brief: as §2
Danio rerio [10] = organism: Danio rerio; experiment: Antiangiogenic activity in 48 hrs post fertilized zebra fish embryo harboring fli1:EGFP assessed as inhibition of intersegmental vessel formation at 50 uM by fluorescence microscopic analysis; format: functional; method in brief: as §2
Danio rerio [11] = organism: Danio rerio; experiment: Antiangiogenic activity in 48 hrs post fertilized zebra fish embryo harboring fli1:EGFP assessed as inhibition of dorsal long axis blood vessel formation at 50 uM by fluorescence microscopic analysis; format: functional; method in brief: as §2
Danio rerio [12] = organism: Danio rerio; experiment: Toxicity in 48 hrs post fertilized zebra fish embryo harboring fli1:EGFP assessed as morphological changes at 5 to 50 uM; format: organism-based; details: zebrafish, in vivo; method in brief: as §2
Danio rerio [13] = organism: Danio rerio; experiment: Antiangiogenic activity in 48 hrs post fertilized zebra fish embryo harboring fli1:EGFP assessed as changes in blood vessel formation at late stage embryos by fluorescence microscopic analysis; format: functional, organism-based; method in brief: as §2
HUVEC [14] = experiment: Cytotoxicity against HUVEC assessed as inhibition of cell proliferation after 48 hrs by CCK8 assay; format: cell-based, Homo sapiens
Method in brief: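 HUVECs were seeded at 3000/well in EGM-2 and allowed 12 h to attach, then exposed 48 h to compound (5–50 μM) or 0.1% DMSO vehicle. Growth was read by CCK-8 absorbance at 450 nm, in triplicate, and IC50 was calculated from the concentration–response data.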

HUVEC [15] = experiment: Antimigratory activity in HUVEC at 25 uM after 8 hrs by crystal violet staining based Boyden chamber assay relative to control; format: functional, Homo sapiens
Method in brief: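 Boyden chamber with 8 μm pores, 8000 HUVECs/well, compound or vehicle in the top chamber, 8 h migration. Non-migrated cells removed by swab; migrated cells fixed in 100% methanol, stained with 0.05% crystal violet and counted manually in four random fields per well. Three replicate wells; % inhibition relative to control set at 100%; mean ± SEM, n=3.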

HUVEC [16] = experiment: Antiangiogenic activity in HUVEC assessed as inhibition of capillary-like tube formation after 12 hrs by matrigel-based microscopic analysis; format: functional, cell-based; details: Homo sapiens
Method in brief: (§4)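 Growth-factor-reduced Matrigel solidified 120 min at 37 °C; 2×10⁴ HUVECs/well in EGM-2 with compound or 2 μM SU5416, 12 h. Networks imaged at 100× and tube length quantified in four random fields; mean ± SEM, n=3.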

HUVEC [17] = experiment: Antiangiogenic activity in HUVEC assessed as inhibition of capillary-like tube formation at 25 uM after 12 hrs by matrigel-based microscopic analysis; format: functional; details: Homo sapiens; method in brief: as §4
HUVEC [18] = experiment: Antiangiogenic activity in HUVEC assessed as inhibition of capillary-like tube formation at 50 uM after 12 hrs by matrigel-based microscopic analysis; format: functional; details: Homo sapiens; method in brief: as §4
HUVEC [19] = experiment: Antiangiogenic activity in HUVEC assessed as inhibition of capillary-like tube formation at 100 uM after 12 hrs by matrigel-based microscopic analysis; format: functional; details: Homo sapiens; method in brief: as §4
A549 [20] = experiment: Antiproliferative activity against human A549 cells after 48 hrs by MTT assay; format: functional, cell-based; details: A549, 48 h
Method in brief: (§5)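 A549 or L929 fibroblasts seeded at 4×10⁴ cells/mL in DMEM with 10% FBS, 5% horse serum and penicillin/streptomycin, 37 °C, 5% CO₂. After 24 h, compound added for 48 h. MTT read at 570 nm; viability = OD treated/OD untreated ×100%; mean ± SD.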

L929 = experiment: Cytotoxicity against mouse L929 cells after 48 hrs by MTT assay; format: functional, cell-based; details: L929, 48 h; method in brief: as §5
A549 [21] = experiment: Induction of apoptosis in human A549 cells assessed as live cells at 1 uM after 48 hrs by Annexin-V-FITC/propidium iodide staining based flow cytometry (reference value: 75.2%); format: functional
Method in brief: (§6)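 A549 cells, 2×10⁵/well, were cultured for 24 h at 37 °C, 5% CO₂, then treated 48 h with 1, 4 or 8 μM compound. Staining used annexin V-FITC and PI, 30 min at 25 °C, followed by flow cytometry; Q3 was counted as early apoptotic and Q2 as late apoptotic.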

A549 [22] = experiment: Induction of apoptosis in human A549 cells assessed as early apoptotic cells at 1 uM after 48 hrs by Annexin-V-FITC/propidium iodide staining based flow cytometry (reference value: 15.2%); format: functional; method in brief: as §6
A549 [23] = experiment: Induction of apoptosis in human A549 cells assessed as late apoptotic cells at 1 uM after 48 hrs by Annexin-V-FITC/propidium iodide staining based flow cytometry (reference value: 4.05%); format: functional; method in brief: as §6
A549 [24] = experiment: Induction of apoptosis in human A549 cells assessed as necrotic cells at 1 uM after 48 hrs by Annexin-V-FITC/propidium iodide staining based flow cytometry (reference value: 5.45%); format: functional; method in brief: as §6
A549 [25] = experiment: Induction of apoptosis in human A549 cells assessed as live cells at 4 uM after 48 hrs by Annexin-V-FITC/propidium iodide staining based flow cytometry (reference value: 75.2%); format: functional; method in brief: as §6
A549 [26] = experiment: Induction of apoptosis in human A549 cells assessed as early apoptotic cells at 4 uM after 48 hrs by Annexin-V-FITC/propidium iodide staining based flow cytometry (reference value: 15.2%); format: functional; method in brief: as §6
A549 [27] = experiment: Induction of apoptosis in human A549 cells assessed as late apoptotic cells at 4 uM after 48 hrs by Annexin-V-FITC/propidium iodide staining based flow cytometry (reference value: 4.05%); format: functional; method in brief: as §6
A549 [28] = experiment: Induction of apoptosis in human A549 cells assessed as necrotic cells at 4 uM after 48 hrs by Annexin-V-FITC/propidium iodide staining based flow cytometry (reference value: 5.45%); format: functional; method in brief: as §6
A549 [29] = experiment: Induction of apoptosis in human A549 cells assessed as live cells at 8 uM after 48 hrs by Annexin-V-FITC/propidium iodide staining based flow cytometry (reference value: 75.2%); format: functional; method in brief: as §6
A549 [30] = experiment: Induction of apoptosis in human A549 cells assessed as early apoptotic cells at 8 uM after 48 hrs by Annexin-V-FITC/propidium iodide staining based flow cytometry (reference value: 15.2%); format: functional; method in brief: as §6
A549 [31] = experiment: Induction of apoptosis in human A549 cells assessed as late apoptotic cells at 8 uM after 48 hrs by Annexin-V-FITC/propidium iodide staining based flow cytometry (reference value: 4.05%); format: functional; method in brief: as §6
A549 [32] = experiment: Induction of apoptosis in human A549 cells assessed as necrotic cells at 8 uM after 48 hrs by Annexin-V-FITC/propidium iodide staining based flow cytometry (reference value: 5.45%); format: functional; method in brief: as §6
A549 [33] = experiment: Induction of apoptosis in human A549 cells assessed as caspase-3 activation at 1 to 8 uM by Ac-DEVD-pNA substrate based assay; format: functional, cell-based
Method in brief: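 A549 lysates were spun at 15,000 rpm for 15 min at 4 °C. Then 110 µg protein was mixed with reaction buffer and Ac-DEVD-pNA substrate (2 mM stock) and incubated 3 h at 37 °C. Caspase-3 activity was measured as released pNA at 405 nm.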

O=C(O)c1cc(O)c(O)c(O)c1 [GALLIC ACID]
Activity (A549 [1]): 39.5% | Activity (A549 [2]): 32.6% | Activity (A549 [3]): 20.2% | Activity (A549 [4]): 6.7%

O=C(COc1c(OCc2ccccc2)cc2oc(-c3ccccc3)cc(=O)c2c1O)N1CCNCC1
MEC (Danio rerio [5]): 5 µM | LC100 (Danio rerio [6]): 100 µM | MTC (Danio rerio [6]): 25 µM | selectivity ratio [7]: 5 | selectivity ratio [8]: 20 | inhibition (Danio rerio [9]): Dose-dependent effect | inhibition (INH) (Danio rerio [10]): 100% | inhibition (INH) (Danio rerio [11]): 100% | Activity (Danio rerio [12]): Non-Toxic | Activity (Danio rerio [13]): inactive | IC50 (HUVEC [14]; Homo sapiens, HUVEC): 57.1 µM | inhibition (INH) (HUVEC [14]; human, huvec): Dose-dependent effect | Activity (HUVEC [15]): <=50% | inhibition (HUVEC [16]): Dose-dependent effect | inhibition at 25 µM (HUVEC [17]): 24.9% | inhibition at 50 µM (HUVEC [18]): 54.2% | inhibition at 100 µM (HUVEC [19]): 72.6% | IC50 (A549 [20]): 4.73 µM | IC50 (L929): 19.1 µM | Activity (A549 [21]): 36.2% | Activity (A549 [22]): 32.9% | Activity (A549 [23]): 23% | Activity (A549 [24]): 7.92% | Activity (A549 [25]): 22.4% | Activity (A549 [26]): 36.3% | Activity (A549 [27]): 36% | Activity (A549 [28]): 5.4% | Activity (A549 [29]): 10.2% | Activity (A549 [30]): 22.5% | Activity (A549 [31]): 62.1% | Activity (A549 [32]): 2.15% | Activity (A549 [33]): Active
